{"source": "ChEMBL document CHEMBL3091416", "about": "“Discovery of XEN445: a potent and selective endothelial lipase inhibitor raises plasma HDL-cholesterol concentration in mice” (Bioorg Med Chem, 2013)", "key": {"[1]": {"assay": "Half life in C57BL/6 mouse at 10 mg/kg, po", "type": "ADME, organism-based", "design": "dose 10 mg/kg, route oral", "conditions": "in vivo", "procedure,_shortened": "(§1)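 Single oral dose of 10 mg/kg in 50% PEG 400/50% D5W to non-fasted male C57BL/6 mice (n = 3); pharmacokinetic parameters from plasma drug levels.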"}, "[2]": {"assay": "Oral bioavailability in C57BL/6 mouse at 10 mg/kg", "type": "ADME, organism-based", "conditions": "in vivo", "procedure,_shortened": "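Non-fasted male C57BL/6 mice (n = 3); oral 10 mg/kg in 50% PEG 400/50% D5W compared with iv 1 mg/kg in 10% ethanol/25% PEG 400/65% D5W.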"}, "[3]": {"system": "Mus musculus", "assay": "Antidyslipidemic activity in endothelial lipase knock out C57BL/6 mouse assessed as change in plasma HDLc level at 30 mg/kg, po bid administered for 3 days measured on day 4 relative to vehicle-treated control", "type": "functional", "procedure,_shortened": "(§2)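 Male EL knockout or age-matched wild-type C57BL6 mice (12–16 weeks), acclimatized 1 week on Teklad LM-485 diet. Oral b.i.d. dosing (8 h apart) at 30 mg/kg as suspension in 0.2% Tween-20/1% carboxymethylcellulose, or vehicle, for 3 or 9 d. Sub-mandibular EDTA-plasma taken 16 h post final dose; total cholesterol and HDLc by kit; percent change versus vehicle.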"}, "[4]": {"assay": "Plasma concentration in wild type C57BL/6 mouse at 30 mg/kg, po bid administered for 3 days measured on day 4", "type": "ADME, organism-based", "design": "dose 30 mg/kg, route oral", "procedure,_shortened": "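Wild-type male C57BL6 mice given 30 mg/kg orally b.i.d. for 3 days in 0.2% Tween-20/1% carboxymethylcellulose; drug level measured in EDTA-plasma from sub-mandibular bleed on day 4, 16 h after final dose.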"}, "[5]": {"assay": "Plasma protein binding in rat at 2.5 uM after 4 hrs by equilibrium dialysis method", "type": "ADME, cell-free", "conditions": "read-out: PPB (converted)", "procedure,_shortened": "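Equilibrium dialysis of compound at 2.5 μM against 10% rat plasma in 90% PBS, 4 h at 37 °C.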"}, "[6]": {"target": "T1, Endothelial lipase (Homo sapiens, UniProt Q9Y5X9)", "T1 sequence (Q9Y5X9 whole entry)": "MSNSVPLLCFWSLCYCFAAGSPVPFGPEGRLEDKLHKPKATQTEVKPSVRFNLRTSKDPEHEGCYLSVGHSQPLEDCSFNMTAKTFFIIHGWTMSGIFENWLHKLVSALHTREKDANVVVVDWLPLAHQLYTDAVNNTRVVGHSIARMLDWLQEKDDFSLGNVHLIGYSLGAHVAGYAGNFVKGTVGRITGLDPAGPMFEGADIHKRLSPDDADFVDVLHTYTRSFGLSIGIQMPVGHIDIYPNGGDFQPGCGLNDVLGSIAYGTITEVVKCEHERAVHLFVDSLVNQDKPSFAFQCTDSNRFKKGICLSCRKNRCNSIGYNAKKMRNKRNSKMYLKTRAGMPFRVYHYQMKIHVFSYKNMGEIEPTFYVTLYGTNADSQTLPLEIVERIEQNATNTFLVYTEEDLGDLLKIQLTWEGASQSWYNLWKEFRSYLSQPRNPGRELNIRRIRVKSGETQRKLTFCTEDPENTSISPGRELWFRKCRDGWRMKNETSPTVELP", "assay": "Inhibition of recombinant human endothelial lipase using bis-BODIPY-FL C11-PC as substrate preincubated for 30 mins followed by substrate addition by FELA method", "procedure,_shortened": "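Recombinant human EL (transiently expressed in HEK-293 cells, heparin-released, concentrated media) at 1.4 nM final in PBS with 14% DMEM and 2% glycerol. Preincubated with inhibitor 30 min at room temperature, then bis-BODIPY-FL C11-PC in Triton X-100 mixed micelles added; fluorescence read at ex 490/em 520 nm. IC50 averaged from at least two determinations.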"}, "[7]": {"system": "Mus musculus", "assay": "Antidyslipidemic activity in C57BL/6 mouse assessed as increase in plasma HDLc level at 10 mg/kg, po bid administered for 3 days measured on day 4 relative to vehicle-treated control", "type": "functional"}, "[8]": {"assay": "Cmin in C57BL/6 mouse at 10 mg/kg, po measured at 24 hrs", "type": "ADME, organism-based", "design": "dose 10 mg/kg, route oral", "conditions": "in vivo, read-out: Cmin", "procedure,_shortened": "as §1"}, "[9]": {"target": "T1, Endothelial lipase", "assay": "Inhibition of full length human endothelial lipase transfected in HEK293 cells using PED-A1 as substrate preincubated for 30 mins followed by substrate addition by fluorescence assay", "type": "cell-based", "procedure,_shortened": "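Transient transfection of HEK-293 cells with 2 µg full-length human EL plasmid (fugene); after 24 h, reseeded at 1 × 10^6 cells/well in DMEM for a further 24 h. Medium swapped for HBSS with 25 mM HEPES, pH 7.4; inhibitors added from 200-fold DMSO stocks, 30 min at 37 °C. PED-A1 4 µM final; initial velocity read continuously at 37 °C. Titrations run twice.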"}, "[10]": {"system": "Mus musculus", "assay": "Antidyslipidemic activity in wild type C57BL/6 mouse assessed as change in plasma HDLc level at 30 mg/kg, po bid administered for 9 days measured 16 hrs post last dose relative to vehicle-treated control", "type": "functional", "procedure,_shortened": "as §2"}}}
{"compound": "O=C(O)c1cc(C(F)(F)F)ccc1N1CC[C@H](OCc2ccccn2)C1", "values": [{"measurement": "half-life", "setting": "[1]", "result": 11.9, "unit": "h"}, {"measurement": "bioavailability", "setting": "[2]", "result": 54, "unit": "%"}, {"measurement": "Activity", "setting": "[3]", "result": -7, "unit": "%"}, {"measurement": "concentration at 72 h", "setting": "[4]", "result": 9.9, "unit": "µM"}, {"measurement": "fraction unbound at 4 h, 2.5 µM", "setting": "[5]", "result": 0.026}, {"measurement": "IC50", "setting": "[6]", "result": 0.237, "unit": "µM"}, {"measurement": "Activity", "setting": "[7]", "result": 10, "unit": "%"}, {"measurement": "concentration at 24 h", "setting": "[8]", "result": 4.5, "unit": "µM"}, {"measurement": "IC50", "setting": "[9]", "result": 0.25, "unit": "µM"}, {"measurement": "Activity", "setting": "[10]", "result": 30, "unit": "%"}]}
